Measurements from ChEMBL document CHEMBL3421591, “Improved Synthesis of Biotinol-5'-AMP: Implications for Antibacterial Discovery” (ACS Med Chem Lett, 2015).
In brackets after ≈: the same amount, converted by molar mass. Activity calls are given as the source filed them. The calls are words filed in the database; no cut-off is given here.

Columns and labels:
Staphylococcus = assay: Antimicrobial activity against coagulase-negative Staphylococcus after 16 to 20 hrs by two-fold microdilution broth method; format: functional
Staphylococcus aureus [1] = assay: Antimicrobial activity against methicillin-sensitive Staphylococcus aureus after 16 to 20 hrs by two-fold microdilution broth method; format: functional
[2] = system: Mycobacterium tuberculosis; assay: Antimicrobial activity against Mycobacterium tuberculosis H37Rv after 16 to 20 hrs by two-fold microdilution broth method; format: functional
[3] = Inhibition of Klebsiella pneumonia recombinant BPL using 3H-biotin as substrate after 10 mins by liquid scintillation counting analysis; design: species or system Klebsiella pneumoniae; settings: read-out: Ki(app)
Summary of the method: (§1)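 In vitro biotinylation assay measuring radiolabeled biotin incorporation onto an acceptor protein by each recombinant BPL, run at varying inhibitor concentrations. Apparent Ki was fitted with the Morrison tight-binding equation, accounting for the BPL concentration in the assay. It was then extrapolated using each enzyme's apparent K_M for biotin, assuming inhibition competitive with biotin.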

[4] = Inhibition of Staphylococcus aureus recombinant BPL using 3H-biotin as substrate after 10 mins by liquid scintillation counting analysis; settings: read-out: Ki(app); summary of the method: as §1
[5] = Inhibition of Acinetobacter calcoaceticus recombinant BPL using 3H-biotin as substrate after 10 mins by liquid scintillation counting analysis; settings: read-out: Ki(app); summary of the method: as §1
Enterococcus faecalis = assay: Antimicrobial activity against Enterococcus faecalis after 16 to 20 hrs by two-fold microdilution broth method; format: functional
Staphylococcus aureus [6] = assay: Antimicrobial activity against methicillin-resistant Staphylococcus aureus after 16 to 20 hrs by two-fold microdilution broth method; format: functional
[7] = Cytotoxicity against human HepG2 cells after 24 to 48 hrs by WST-1 assay; format: cell-based
Enterococcus faecium = assay: Antimicrobial activity against Enterococcus faecium after 16 to 20 hrs by two-fold microdilution broth method; format: functional
Escherichia coli = assay: Antimicrobial activity against Escherichia coli ATCC 25922 after 16 to 20 hrs by two-fold microdilution broth method; format: functional
Staphylococcus aureus [8] = assay: Competitive inhibition of Staphylococcus aureus recombinant BPL using 3H-biotin as substrate by Lineweaver-Burk plot analysis
Summary of the method: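 S. aureus BPL biotinylation with ³H-biotin: enzyme velocity measured across varying biotin concentrations at inhibitor 0, 20, 100 and 200 nM. Double-reciprocal Lineweaver–Burk plots of 1/velocity vs 1/biotin were used to define the inhibition mode, with K_M and V_max compared across inhibitor levels. Points are mean ± SEM of three replicates.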

[9] = system: Mycobacterium tuberculosis; assay: Antimicrobial activity against Mycobacterium tuberculosis 37892293 after 16 to 20 hrs by two-fold microdilution broth method; format: functional
[10] = system: Mycobacterium tuberculosis; assay: Antimicrobial activity against Mycobacterium tuberculosis 3688023 after 16 to 20 hrs by two-fold microdilution broth method; format: functional
[11] = Inhibition of Mycobacterium tuberculosis recombinant BPL using 3H-biotin as substrate after 10 mins by liquid scintillation counting analysis; settings: read-out: Ki(app)
Summary of the method: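 Recombinant BPL activity was measured as radiolabelled biotin incorporated onto an acceptor protein, across a range of inhibitor concentrations. Apparent Ki came from the Morrison tight-binding equation, because Ki values lay within 10-fold of the BPL concentration used. Binding was treated as competitive with biotin, so values were extrapolated using the apparent KM for biotin.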

Nc1ncnc2c1ncn2[C@@H]1O[C@H](COP(=O)(O)OCCCCC[C@@H]2SC[C@@H]3NC(=O)N[C@@H]32)[C@@H](O)[C@H]1O
MIC (Staphylococcus): 1 µg/mL (≈ 1.79 µM)
MIC (Staphylococcus aureus [1]): 2 µg/mL (≈ 3.57 µM)
MIC [2]: 2.5 µg/mL (≈ 4.47 µM)
Ki [3]: 482 nM
Ki [4]: 18 nM
Ki [5]: 461 nM
MIC (Enterococcus faecalis): > 128 µg/mL
MIC (Staphylococcus aureus [6]): 2 µg/mL (≈ 3.57 µM)
CC50 [7]: > 200 µg/mL
MIC (Enterococcus faecium): > 128 µg/mL
MIC (Escherichia coli): > 128 µg/mL
inhibition (Staphylococcus aureus [8]): Active
MIC [9]: 2.5 µg/mL (≈ 4.47 µM)
MIC [10]: 0.5 µg/mL (≈ 0.894 µM)
Ki [11]: 52 nM

Nc1ncnc2c1ncn2[C@@H]1O[C@H](CNS(=O)(=O)NC(=O)CCCC[C@@H]2SC[C@@H]3NC(=O)N[C@@H]32)[C@@H](O)[C@H]1O
MIC [2]: 0.1 µg/mL (≈ 0.175 µM)
MIC [9]: 0.1 µg/mL (≈ 0.175 µM)
MIC [10]: 0.1 µg/mL (≈ 0.175 µM)
